# Source: ChEMBL document CHEMBL2146382, “Cytotoxic and antineoplastic activity of timosaponin A-III for human colon cancer cells” (J Nat Prod, 2011)
# The source made the active and inactive calls. No cut-off for these calls is given here.
# Key:
# HCT-15 [1] = assay: Cell cycle arrest in human HCT15 cells assessed as accumulation at G0/G1 phase at 20 uM after 24 hrs using propidium-iodide staining by flow-cytometry (reference value: 37.0 %); assay type: functional
# HCT-15 [2] = assay: Cell cycle arrest in human HCT15 cells assessed as accumulation at G2/M phase at 20 uM after 24 hrs using propidium-iodide staining by flow-cytometry (reference value: 22.4 %); assay type: functional
# HCT-15 [3] = assay: Antineoplastic activity against human HCT15 cells xenografted in nude BALB/c mouse assessed as inhibition of rate of tumor size at 5 mg/kg, ip 3 times a week for 4 weeks relative to control; assay type: functional; conditions: HCT-15, ip, 672 h, route intraperitoneal
# Summary of the method: (§1)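 HCT-15 cells (2 × 10^6 in 200 μL medium) implanted subcutaneously in flanks of BALB/c-nu (nu/nu) mice; dosing began at ca. 80 mm3 tumours; groups of five, randomized. 2 or 5 mg/kg given ip three times weekly in ethanol–cremophor–H2O (0.5:0.5:99), vehicle controls; caliper volume (3.14·L·W·H/6) three times weekly for 30 days; Ki-67 immunohistochemistry on tumour sections (1:250, 4 °C overnight, DAB, hematoxylin counterstain).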
# Mus musculus = assay: Toxicity in human HCT15 cells xenografted nude BALB/c mouse assessed as body weight changes at 2 to 5 mg/kg, ip administered 3 times a week for 4 weeks measured after 9 to 30 days; assay type: organism-based, HCT-15; parameters: route intraperitoneal; conditions: in vivo
# Summary of the method: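 HCT-15 cells (2 × 10^6) were injected subcutaneously into the flank of BALB/c-nu (nu/nu) mice. Dosing began once tumours reached ca. 80 mm3, with mice randomised to groups of five. Compound (2 or 5 mg/kg) in ethanol-cremophor-H2O (0.5:0.5:99) was given ip three times weekly for four weeks. Controls received equal-volume vehicle. Body weight was monitored over the testing period, with tumour measurements over 30 days.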
# HCT-15 [4] = assay: Antineoplastic activity against human HCT15 cells xenografted in nude BALB/c mouse assessed as inhibition of Ki-67 expression at 2 mg/kg, ip 3 times a week for 4 weeks by immunohistochemical analysis; assay type: functional, organism-based; parameters: dose 2 mg/kg; summary of the method: as §1
# HCT-15 [5] = assay: Cell cycle arrest at G2/M phase in human HCT15 cells assessed as cyclin A down regulation at 5 to 20 uM after 12 to 24 hrs by Western blot analysis; assay type: functional, cell-based
# Summary of the method: (§2)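 HCT-15 cells in RPMI/10% FBS exposed to test compound at various concentrations; lysates quantified by BCA, 30–50 μg protein run on 10% SDS-PAGE, transferred to PVDF, blocked 1 h in 5% milk/PBST, primary antibodies overnight at 4 °C, HRP anti-mouse IgG 1:1500 for 3 h at room temperature, ECL detection.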
# HCT-15 [6] = assay: Cell cycle arrest at […] phase in human HCT15 cells assessed as cyclin A down regulation at 5 to 20 uM after 12 to 24 hrs by Western blot analysis; assay type: functional, cell-based; summary of the method: as §2
# HCT-15 [7] = assay: Cell cycle arrest at M phase in human HCT15 cells assessed as decrease in cyclin B1 level at 5 to 20 uM after 12 to 24 hrs by Western blot analysis; assay type: functional, cell-based; summary of the method: as §2
# HCT-15 [8] = assay: Induction of apoptosis in human HCT15 cells assessed as increase in caspase-3 expression at 5 to 20 uM by Western blot analysis; assay type: functional, cell-based; summary of the method: as §2
# HCT-15 [9] = assay: Induction of apoptosis in human HCT15 cells assessed as suppression of Bcl2 expression at 5 to 20 uM after 24 hrs by Western blot analysis; assay type: functional, cell-based
# Summary of the method: (§3)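 HCT-15 cells (RPMI, 10% heat-inactivated FBS, antibiotics-antimycotics, 37 C, 5% CO2) exposed to compound. Cells lysed, protein measured by BCA, 30-50 μg per lane resolved on 10% SDS-PAGE and electroblotted to PVDF. Membranes blocked 1 h in 5% nonfat milk/PBST, probed with primary antibodies overnight at 4 C, then HRP anti-mouse IgG 1:1500 for 3 h at room temperature. Detection by ECL; β-actin antibody available.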
# HCT-15 [10] = assay: Induction of apoptosis in human HCT15 cells assessed as suppression of Bcl-xL expression at 5 to 20 uM after 24 hrs by Western blot analysis; assay type: functional, cell-based; summary of the method: as §3
# SW480 = assay: Growth inhibition of human SW480 cells; assay type: functional, cell-based
# Summary of the method: (§4)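 SRB assay: cells at 5 × 10^4 cells/mL were exposed to a concentration series for 3 days, fixed with 10% TCA and stained with sulforhodamine B. Survival was expressed as % of solvent-treated control and IC50 taken by nonlinear regression of % survival versus concentration. Media held 10% heat-inactivated FBS plus antibiotics: RPMI (HCT-15, HCT 116, HT-29), RPMI with 25 mM HEPES (SW480, SW620), DMEM (MRC-5, Hs68). Cultures were kept at 37 C, 5% CO2.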
# Hs68 = assay: Growth inhibition of human HS68 cells; assay type: cell-based; summary of the method: as §4
# HCT-15 [11] = assay: Cell cycle arrest in human HCT15 cells assessed as increase in cyclin E expression at 5 to 20 uM after 12 to 24 hrs by Western blot analysis; assay type: functional, cell-based; summary of the method: as §2
# HCT-15 [12] = assay: Induction of apoptosis in human HCT15 cells assessed as change in Bax expression at 5 to 20 uM after 24 hrs by Western blot analysis; assay type: functional, cell-based; summary of the method: as §2
# HT-29 = assay: Growth inhibition of human HT-29 cells; assay type: functional, cell-based; summary of the method: as §4
# HCT-15 [13] = assay: Cell cycle arrest in human HCT15 cells assessed as accumulation at S phase at 5 uM after 12 hrs using propidium-iodide staining by flow-cytometry (reference value: 34.7 %); assay type: functional
# HCT-15 [14] = assay: Cell cycle arrest in human HCT15 cells assessed as accumulation at sub-G1 phase at 10 uM after 12 hrs using propidium-iodide staining by flow-cytometry (reference value: 5.2 %); assay type: functional
# HCT-15 [15] = assay: Cell cycle arrest in human HCT15 cells assessed as accumulation at G0/G1 phase at 10 uM after 12 hrs using propidium-iodide staining by flow-cytometry (reference value: 44.4 %); assay type: functional
# HCT-15 [16] = assay: Cell cycle arrest in human HCT15 cells assessed as accumulation at sub-G1 phase at 20 uM after 12 hrs using propidium-iodide staining by flow-cytometry (reference value: 5.2 %); assay type: functional
# HCT-15 [17] = assay: Cell cycle arrest in human HCT15 cells assessed as accumulation at G2/M phase at 20 uM after 12 hrs using propidium-iodide staining by flow-cytometry (reference value: 15.7 %); assay type: functional
# HCT-15 [18] = assay: Cell cycle arrest in human HCT15 cells assessed as accumulation at sub-G1 phase at 5 uM after 24 hrs using propidium-iodide staining by flow-cytometry (reference value: 6.5 %); assay type: functional
# HCT-15 [19] = assay: Cell cycle arrest in human HCT15 cells assessed as accumulation at G0/G1 phase at 5 uM after 24 hrs using propidium-iodide staining by flow-cytometry (reference value: 37.0 %); assay type: functional
# HCT-15 [20] = assay: Cell cycle arrest in human HCT15 cells assessed as accumulation at G2/M phase at 5 uM after 24 hrs using propidium-iodide staining by flow-cytometry (reference value: 22.4 %); assay type: functional
# HCT-15 [21] = assay: Cell cycle arrest in human HCT15 cells assessed as accumulation at sub-G1 phase at 10 uM after 24 hrs using propidium-iodide staining by flow-cytometry (reference value: 6.5 %); assay type: functional
# HCT-15 [22] = assay: Cell cycle arrest in human HCT15 cells assessed as accumulation at G2/M phase at 10 uM after 24 hrs using propidium-iodide staining by flow-cytometry (reference value: 22.4 %); assay type: functional
smiles,measurement,setting,value
C[C@H]1CC[C@@]2(OC1)O[C@H]1C[C@H]3[C@@H]4CC[C@@H]5C[C@@H](O[C@@H]6O[C@H](CO)[C@H](O)[C@H](O)[C@H]6O[C@@H]6O[C@H](CO)[C@@H](O)[C@H](O)[C@H]6O)CC[C@]5(C)[C@H]4CC[C@]3(C)[C@H]1[C@@H]2C [TIMOSAPONIN AIII],Activity,HCT-15 [1],43.4%
same,Activity,HCT-15 [2],0%
same,inhibition in vivo at 5 mg/kg,HCT-15 [3],37.3%
same,Activity,Mus musculus,Non-toxic
same,Activity,HCT-15 [4],Active
same,Activity,HCT-15 [5],Active
same,Activity,HCT-15 [6],Active
same,Activity,HCT-15 [7],Active
same,Activity,HCT-15 [8],Active
same,Activity,HCT-15 [9],Active
same,Activity,HCT-15 [10],Active
same,IC50,SW480,13.1 µM
same,IC50,Hs68,> 50 µM
same,Activity,HCT-15 [11],Active
same,Activity,HCT-15 [12],inactive
same,IC50,HT-29,10.3 µM
same,Activity,HCT-15 [13],22.5%
same,Activity,HCT-15 [14],14.2%
same,Activity,HCT-15 [15],43.2%
same,Activity,HCT-15 [16],41.8%
same,Activity,HCT-15 [17],41.8%
same,Activity,HCT-15 [18],7.2%
same,Activity,HCT-15 [19],36.4%
same,Activity,HCT-15 [20],19.4%
same,Activity,HCT-15 [21],6.4%
same,Activity,HCT-15 [22],30.4%
